Assay results as given in ChEMBL document CHEMBL4673367, “N-Benzyl-linoleamide, a Constituent of Lepidium meyenii (Maca), Is an Orally Bioavailable Soluble Epoxide Hydrolase Inhibitor That Alleviates Inflammatory Pain” (J Nat Prod, 2020).
Activity calls are given as the source filed them.

Tests used:
Rattus norvegicus = experiment: Antinociceptive activity against LPS-induced inflammatory pain Sprague-Dawley rat model assessed as increase in paw withdrawal threshold at 100 mg/kg, po measured up to 6 hrs by von Frey assay; assay type: functional, organism-based; conditions: time hrs <=6
How it was run: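 Male SD rats, n=4/group, randomized and blinded. Baseline von Frey mechanical withdrawal thresholds taken before dosing. Oral gavage of 100 mg/kg in 1 mL 100% NEOBEE 1053 (vehicle control alongside). Immediately after, 50 μL of 0.2 μg/mL LPS in saline injected intraplantar into one hind paw. Ipsilateral thresholds measured 3–5 times per rat per time point over 6 h. Expressed as percent of baseline, group mean ± SEM.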

[1] = Half life in Sprague-Dawley rat at 100 mg/kg, po measured up to 96 hrs by LC/MS/MS analysis; assay type: ADME, organism-based; conditions: in vivo
How it was run: (§1)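 Male SD rats (8 weeks, 250–300 g, n=4/group) given a single oral gavage of 100 mg/kg in 100% NEOBEE 1053. Plasma concentrations followed over a 96-h time course. Blood processed and quantified by an earlier reported method. Parameters reported as mean ± SEM.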

[2] = AUC in Sprague-Dawley rat at 100 mg/kg, po measured up to 96 hrs by LC/MS/MS analysis; assay type: ADME, organism-based; design: route oral, dose 100 mg/kg, time <=96; conditions: in vivo; how it was run: as §1
[3] = Tmax in Sprague-Dawley rat at 100 mg/kg, po measured up to 96 hrs by LC/MS/MS analysis; assay type: ADME, organism-based; conditions: in vivo; how it was run: as §1
[4] = Cmax in Sprague-Dawley rat at 100 mg/kg, po measured up to 96 hrs by LC/MS/MS analysis; assay type: ADME, organism-based; design: route oral, dose 100 mg/kg, time <=96; conditions: in vivo; how it was run: as §1
[5] = biological target: T1, Bifunctional epoxide hydrolase 2 (Mus musculus, UniProt P34914); experiment: Inhibition of recombinant mouse sEH expressed in baculovirus expression system using MNPC as substrate by fluorescence-based assay
T1 sequence (P34914 whole entry): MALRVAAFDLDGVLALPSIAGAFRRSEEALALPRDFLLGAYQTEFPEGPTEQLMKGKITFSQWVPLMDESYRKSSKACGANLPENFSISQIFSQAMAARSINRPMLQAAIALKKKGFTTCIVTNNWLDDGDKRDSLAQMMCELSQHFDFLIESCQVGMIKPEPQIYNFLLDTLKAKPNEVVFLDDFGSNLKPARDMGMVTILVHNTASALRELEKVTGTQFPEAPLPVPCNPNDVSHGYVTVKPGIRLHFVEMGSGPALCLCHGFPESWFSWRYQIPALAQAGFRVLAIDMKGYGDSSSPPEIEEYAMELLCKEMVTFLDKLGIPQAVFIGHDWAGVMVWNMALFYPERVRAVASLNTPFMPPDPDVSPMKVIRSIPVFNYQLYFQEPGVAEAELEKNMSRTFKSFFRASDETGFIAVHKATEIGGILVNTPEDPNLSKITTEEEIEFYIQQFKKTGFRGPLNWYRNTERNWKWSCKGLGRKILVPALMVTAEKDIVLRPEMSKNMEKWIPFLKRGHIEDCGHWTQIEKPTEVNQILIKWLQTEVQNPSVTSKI
How it was run: (§2)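 Recombinant human, mouse or rat sEH tested with serial dilutions of inhibitor in 96-well format. MNPC substrate at 5 μM final. Fluorescent 6-methoxynaphthaldehyde product read at ex 330 / em 465 nm. IC50 derived from these readings.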

[6] = biological target: T2, Bifunctional epoxide hydrolase 2 (Rattus norvegicus, UniProt P80299); experiment: Inhibition of recombinant rat sEH expressed in baculovirus expression system using MNPC as substrate by fluorescence-based assay; how it was run: as §2
T2 sequence (P80299 whole entry): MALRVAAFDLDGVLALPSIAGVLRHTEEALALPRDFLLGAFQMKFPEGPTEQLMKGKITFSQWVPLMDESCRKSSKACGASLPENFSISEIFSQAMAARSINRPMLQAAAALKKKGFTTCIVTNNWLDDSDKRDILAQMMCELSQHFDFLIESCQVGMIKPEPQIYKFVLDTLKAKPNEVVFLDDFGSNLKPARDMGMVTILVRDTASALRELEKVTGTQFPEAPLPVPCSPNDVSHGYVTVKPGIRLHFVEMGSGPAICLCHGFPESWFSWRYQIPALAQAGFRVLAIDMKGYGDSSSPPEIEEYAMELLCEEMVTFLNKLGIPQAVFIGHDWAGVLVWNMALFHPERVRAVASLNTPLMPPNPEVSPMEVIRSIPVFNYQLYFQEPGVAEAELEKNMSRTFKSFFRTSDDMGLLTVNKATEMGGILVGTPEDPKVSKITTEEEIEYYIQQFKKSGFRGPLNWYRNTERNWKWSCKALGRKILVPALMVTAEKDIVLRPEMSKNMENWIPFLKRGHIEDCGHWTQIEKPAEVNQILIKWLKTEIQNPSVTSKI

[7] = biological target: T3, Bifunctional epoxide hydrolase 2 (Homo sapiens, UniProt P34913); experiment: Inhibition of recombinant human sEH expressed in baculovirus expression system using MNPC as substrate by fluorescence-based assay; how it was run: as §2
T3 sequence (P34913 whole entry): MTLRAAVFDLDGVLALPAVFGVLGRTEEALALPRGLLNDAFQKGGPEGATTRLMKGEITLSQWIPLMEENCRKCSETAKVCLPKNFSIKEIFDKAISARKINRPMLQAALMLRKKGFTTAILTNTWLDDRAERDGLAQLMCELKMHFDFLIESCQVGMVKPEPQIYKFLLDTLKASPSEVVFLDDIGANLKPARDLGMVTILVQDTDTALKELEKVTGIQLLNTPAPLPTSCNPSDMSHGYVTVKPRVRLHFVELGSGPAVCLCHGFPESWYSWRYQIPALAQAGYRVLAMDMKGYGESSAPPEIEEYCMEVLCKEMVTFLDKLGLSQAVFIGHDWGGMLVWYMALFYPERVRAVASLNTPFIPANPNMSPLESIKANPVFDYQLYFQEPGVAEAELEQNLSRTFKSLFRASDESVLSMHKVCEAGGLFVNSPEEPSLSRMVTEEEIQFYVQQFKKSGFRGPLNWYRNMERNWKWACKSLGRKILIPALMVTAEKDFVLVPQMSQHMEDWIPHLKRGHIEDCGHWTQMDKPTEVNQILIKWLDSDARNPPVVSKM

Row | Structure (SMILES) | t1/2 [1] [h] | AUC [2] [µM·h] | Tmax [3] [h] | Cmax [4] [nM] | IC50 [5] [nM] | IC50 [6] [nM] | IC50 [7] [nM] | Activity (Rattus norvegicus)
1 | CCCCCCCCCCCCCCCC(=O)NCc1ccc(OC)c(OC)c1 |  |  |  |  | > 100000 | 15900 | 7060 | 
2 | CCCCC/C=C\C/C=C\C/C=C\C/C=C\CCCC(=O)NCc1cccc(OC)c1 |  |  |  |  | 73 | 22 | 55 | 
3 | CC/C=C\C/C=C\C/C=C\CCCCCCCC(=O)NCc1ccc(OC)c(OC)c1 |  |  |  |  | 122 | 90 | 84 | 
4 | CCCCCCCC/C=C\CCCCCCCC(=O)NCc1ccccc1 |  |  |  |  | 265 | 198 | 893 | 
5 | CCCCCCCCCCCCCCCC(=O)NCc1cccc(OC)c1 |  |  |  |  | 159 | 113 | 235 | 
6 | CC/C=C\C/C=C\C/C=C\C/C=C\C/C=C\CCCC(=O)NCc1cccc(OC)c1 |  |  |  |  | 49 | 18.6 | 63 | 
7 | CCCCCCCCCCCCCCCCCC(=O)NCc1ccccc1 |  |  |  |  | 59600 | 35800 | > 100000 | 
8 | CCCCCCCCCCCCCCCC(=O)NCc1ccccc1 |  |  |  |  | 422 | 370 | 524 | 
9 | CCCCC/C=C\C/C=C\CCCCCCCC(=O)NCc1ccc(OC)c(OC)c1 |  |  |  |  | 148 | 111 | 104 | 
10 | CC/C=C\C/C=C\C/C=C\C/C=C\C/C=C\CCCC(=O)NCc1ccccc1 |  |  |  |  | 43 | 29 | 111 | 
11 | CCCCC/C=C\C/C=C\C/C=C\C/C=C\CCCC(=O)NCc1ccccc1 |  |  |  |  | 50 | 40 | 123 | 
12 | CCCCCCCCCCCCCCCCCC(=O)NCc1cccc(OC)c1 |  |  |  |  | 89900 | 28700 | 16100 | 
13 | CCCCCCCC/C=C\CCCCCCCC(=O)NCc1cccc(OC)c1 |  |  |  |  | 126 | 84 | 241 | 

More lines, main results first:

Row | t1/2 [1] [h] | AUC [2] [µM·h] | Tmax [3] [h] | Cmax [4] [nM] | IC50 [5] [nM] | IC50 [6] [nM] | IC50 [7] [nM] | Structure (SMILES) | Activity (Rattus norvegicus)
14 | 14.6 | 0.723 | 6 | 54 | 28 | 23 | 134 | CC/C=C\C/C=C\C/C=C\CCCCCCCC(=O)NCc1ccccc1 | inactive
15 | 9 | 3.69 | 3 | 519 | 44 | 41 | 155 | CCCCC/C=C\C/C=C\CCCCCCCC(=O)NCc1ccccc1 | Active
16 |  |  |  |  | 38 | 43 | 92 | CCCCC/C=C\C/C=C\CCCCCCCC(=O)NCc1cccc(OC)c1 | 
17 |  |  |  |  | 27 | 9.3 | 76 | CC/C=C\C/C=C\C/C=C\CCCCCCCC(=O)NCc1cccc(OC)c1 | 
18 |  |  |  |  | 39 | 15 | 15 | CC/C=C\C/C=C\C/C=C\CCCCCCCC(=O)NCCc1ccccc1 | 
19 |  |  |  |  | 91 | 33 |  | CCCCC/C=C\C/C=C\CCCCCCCC(=O)NCCc1ccccc1 | 
